# Assay outcomes deposited in PubChem by several laboratories.
# A selection: hits, their analogues and other compounds. The true share with any hit is near 2.1%.
# TLR4 MyD88 comp: inhibitors of TLR4-MyD88 association in cells, primary screen, cell-based, HeLa CL3-4, BLA complementation, FRET ratio; Toll-like receptor 4 (Homo sapiens) + Myeloid differentiation primary response protein …; HeLa CL3-4 TLR4/MyD88 BLA complementation; inhibition, % at 8.4 µM; 200,000 compounds, 0.18% hits; AID 861, 2007; in the data active = inhibition above about 25%;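 note: 0% = vehicle and 100% = reference inhibitor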
# beta cell repl: inducers of MIN6 beta-cell proliferation, primary screen, ATP luminescence, uHTS | 330,000 compounds, 0.29% hits | proliferation, % at 10 µM | MIN6 cells proliferation, ATPlite luminescence, 48 h; cells starved in 0.2% serum; 100% = growth in 10% serum;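 active = compounds whose signal lies at least 3.5 SD above the mean of all wells on their plate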;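 note: 0% = DMSO-treated cells in low-serum medium and 100% = 10% serum control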
# MC4R barr agon: MC4R agonists recruiting beta-arrestin, primary screen, cell-based, luminescence, agonist arm of biased-ligand search. 360,000 compounds, 0.98% hits. Melanocortin receptor 4 (Homo sapiens), P32245. U2OS MC4R beta-arrestin complementation; percent of melanotan II response, DMSO zero. activation, % at 8.9 µM;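 active = activation above a per-plate cutoff, the mean activation of sample wells on that plate plus 3 SD, cut at about 8% in these data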
# MC4R antag cAMP: MC4R antagonists of cAMP signaling, primary screen, cell-based, TR-FRET, antagonist arm of biased-ligand search | Melanocortin receptor 4 (Homo sapiens), P32245 | inhibition, % at 6.5 µM | 360,000 compounds, 0.48% hits | MC4R-expressing cells, MTII-stimulated cAMP, LANCE TR-FRET;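 active = inhibition above its plate's cutoff, the mean of tested wells on that plate plus 3 SD, cut at about 29% in these data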;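 note: 0% = Melanotan II alone and 100% = Melanotan II plus saturating MCL0020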
#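 Assay system: human MC4R-expressing U2OS cells; reagent: Melanotan II stimulation of cells; dosing: 6.5 µM single dose; timing: compound 30 min, challenge 1 h, detection 1 h; signal: TR-FRET cAMP assay; replicates: one well per compound, no replicates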
# NOD2-RIPK2 inh: NOD2-RIPK2 binding disruptors in cells, primary screen, fluorescence, CHO cells, BLA complementation. Receptor-interacting serine/threonine-protein kinase 2 (Homo sapiens), O43353. CCF4 ratio. inhibition, % at 4.98 µM. 360,000 compounds, 0.38% hits; in the data active = inhibition above about 21%;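 note: 0% = vehicle only and 100% = reference blocker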
# TLR9-MyD88 block: inhibitors of TLR9-MyD88 association in cells, primary screen, cell-based, CHO, BLA complementation, fluorescence. Toll-like receptor 9 (Homo sapiens) + Myeloid differentiation primary response protein …. CCF4 FRET ratio. inhibition, % at 4.98 µM. 340,000 compounds, 0.21% hits. AID 504734, 2011;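 active = inhibition above the mean over all tested compounds plus 3 SD, cut at about 21% in these data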;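 note: 0% = DMSO only wells and 100% = clavulanate BLA inhibitor control wells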
# MC4R barr ag: MC4R beta-arrestin agonists, retest, confirmation, cell-based, luminescence, U2OS; shares compounds with MC4R barr agon; U2OS MC4R beta-arrestin recruitment; scaled DMSO 0%, Melanotan II 100%; activation, % at 8.9 µM; 2,400 compounds, 31% hits;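 active = mean activation across replicates above the hit cutoff set in the earlier primary screen, cut at about 8% in these data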
# MOR-DOR barr ag: agonists of MOR-DOR heterodimerization, counter-screen for MC4R biased agonist project, cell-based, luminescence; shares compounds with MC4R barr agon; U2OS PathHunter beta-arrestin, beta-gal luminescence; percent of deltorphin B response, DMSO zero; activation, % at 9.2 µM; 2,400 compounds, 5.8% hits; AID 602194, 2012;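 active = mean activation across replicates exceeds the hit threshold derived in the earlier primary screen, cut at about 18% in these data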;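 note: 100% = deltorphin B at 0.9 µM final and 0% = DMSO alone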
# Target sequence (P35372 whole entry, looked up): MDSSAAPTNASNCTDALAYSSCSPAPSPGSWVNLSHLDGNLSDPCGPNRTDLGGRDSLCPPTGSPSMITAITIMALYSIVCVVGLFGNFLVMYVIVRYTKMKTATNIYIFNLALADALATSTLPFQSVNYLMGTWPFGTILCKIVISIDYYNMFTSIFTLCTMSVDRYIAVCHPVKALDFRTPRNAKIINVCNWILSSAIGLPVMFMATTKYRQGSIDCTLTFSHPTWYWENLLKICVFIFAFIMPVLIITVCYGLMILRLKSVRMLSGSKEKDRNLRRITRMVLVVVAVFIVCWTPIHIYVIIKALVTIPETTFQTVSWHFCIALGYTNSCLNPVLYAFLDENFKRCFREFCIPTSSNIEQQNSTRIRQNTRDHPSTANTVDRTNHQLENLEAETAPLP
# Target sequence (P41143 whole entry, looked up): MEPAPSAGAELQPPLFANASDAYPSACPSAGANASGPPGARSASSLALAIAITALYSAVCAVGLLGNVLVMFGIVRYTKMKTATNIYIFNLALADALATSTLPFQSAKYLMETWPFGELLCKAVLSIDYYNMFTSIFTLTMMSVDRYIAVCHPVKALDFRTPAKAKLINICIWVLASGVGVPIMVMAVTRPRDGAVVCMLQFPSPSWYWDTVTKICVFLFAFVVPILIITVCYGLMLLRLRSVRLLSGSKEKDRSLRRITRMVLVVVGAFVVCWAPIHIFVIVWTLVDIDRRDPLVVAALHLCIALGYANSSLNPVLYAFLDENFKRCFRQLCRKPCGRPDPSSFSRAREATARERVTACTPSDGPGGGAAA
# The depositor's hits bear a star; / = no result shown.
SMILES,TLR4 MyD88 comp,beta cell repl,MC4R barr agon,MC4R antag cAMP,NOD2-RIPK2 inh,TLR9-MyD88 block,MC4R barr ag,MOR-DOR barr ag
CN1CCN(c2cc(N3CCc4ccccc4C3)c(F)cc2[N+](=O)[O-])CC1,9.9,-2.8,14.5*,7.3,8.1,3.8,10.8*,11.7
O=C(COc1ccccc1)Nc1ccc(OC(F)(F)C(F)F)c(NC(=O)COc2ccccc2)c1,10.1,-1.4,17.2*,-0.3,5.8,8.4,9.9*,11.7
CCn1c(SCC(=O)Nc2ccc3c(c2)oc2ccccc23)nnc1-c1ccc(N)cc1,-13.0,-3.9,15.1*,9.9,8.2,5.6,15.9*,19.2*
CC1(C)CC(N=c2cc(-c3ccccc3)oc3ccc(Cl)cc23)CC(C)(C)N1,5.2,/,23.6*,14.4,-10.4,4.4,6.1,9.8
COc1ccc(NC(=O)c2ccccc2NC(=O)c2ccccc2)cc1,/,-3.3,9.6*,2.6,3.2,5.9,2.4,4.8
Cc1ccccc1OCC(=O)N=Nc1c(O)n(C)c2ccccc12,/,3.8,18.0*,4.5,-13.8,-4.2,5.0,3.5
Clc1ccc(-c2nc3nc4ccccc4nc3n2Cc2ccco2)cc1,2.0,-2.2,20.1*,-0.6,14.9,8.6,-2.1,3.6
CCCc1cc(=O)oc2c(C)c3occ(C)c3cc12,-16.3,2.5,18.4*,3.6,-19.2,4.3,0.7,3.6
O=C(Nc1cccc(C(=O)O)c1)Nc1ccc2c(c1)OCO2,/,-5.9,-2.4,-1.9,-7.6,0.6,/,/
O=C(Nc1cc(Cl)ccn1)C1(c2ccccc2)CC1(Cl)Cl (configuration not stated),/,-3.7,11.2*,10.0,-15.0,-4.1,3.6,8.8
CC(/C=C/C=C/c1ccccc1)=N/NC(=O)CNc1ccc(C)cc1,7.2,-3.0,13.8*,-17.6,4.4,9.0,0.8,3.5
Cc1cc(C)c(CN2CCC(CO)(CCOc3ccccc3)CC2)cc1C,6.8,-5.5,3.0,6.1,-0.8,1.5,/,/
Cc1ccc(S(=O)(=O)NCCC(=O)NC2CC2)cc1,/,-0.6,-1.5,-0.4,1.3,-3.9,/,/
O=C(O)/C=C/C(=O)Nc1ccc(C2(c3ccc(NC(=O)/C=C/C(=O)O)cc3)c3ccccc3-c3ccccc32)cc1,/,-0.1,53.3*,-0.6,10.9,8.1,0.7,0.8
CC(C)(C)c1ccc(C(=O)O/N=C(\N)c2ccccc2)cc1,/,-5.1,15.9*,7.4,4.6,-6.1,8.4*,11.9
Cc1cccc(NC(=S)NC(C)CCc2ccccc2)c1 (configuration not stated),-2.6,0.0,21.0*,-0.2,6.9,8.6,2.1,8.0
O=C(CN1CCOCC1)Nc1cccc(C(=O)Nc2cccc(C(F)(F)F)c2)c1,-3.8,0.7,-2.9,3.0,2.6,12.2,/,/
COc1ccc(-c2cc(NC=O)c3ncc(-c4ccc(C(C)=O)cc4)n3c2)cc1OC,/,/,11.2*,7.6,-8.2,/,9.0*,3.3
Clc1ccc(/C=C\c2nccc3c2[nH]c2ccccc23)cc1,-106.6,/,14.0*,8.3,-56.7,-73.5,3.8,11.0
O=C(Nc1cccc(-c2cnc3ccccc3n2)c1)c1ccccc1,2.4,-0.9,3.1,4.7,0.1,4.4,/,/
CCOc1ccc(NS(=O)(=O)c2ccc(C(=O)N3CCC3)cc2)cc1,/,-3.8,-0.2,-1.5,7.7,1.8,/,/
O=S1(=O)C[C@@H](N2CCN(CC3CC3)CC2)[C@H](COCc2ccccc2)N1,/,/,/,/,3.7,/,/,/
COc1ccc(CCN2CC(C(=O)NCc3cccc(F)c3)CCC2=O)cc1 (configuration not stated),/,/,0.1,3.7,-11.5,-12.4,/,/
CCCCC#Cc1cncc(C(=O)N/N=C/c2cccc(OC)c2)c1,/,-2.0,3.4,3.7,4.4,2.4,/,/
O=C(OCc1cc(=O)n2c(n1)sc1ccccc12)c1cccc(O)c1,1.5,1.2,0.1,1.8,0.3,15.4,/,/
SMILES,TLR4 MyD88 comp,beta cell repl,MC4R barr agon,MC4R antag cAMP,NOD2-RIPK2 inh,TLR9-MyD88 block,MC4R barr ag,MOR-DOR barr ag
CCc1nc2ccccc2n1Cc1ccc(OC)c(OC)c1,-3.2,2.6,-1.9,-6.0,10.4,-6.4,/,/
O=S(=O)(Nc1ccc(N2CCOCC2)cc1)c1c(F)cc(F)cc1Br,/,-4.9,-2.1,-2.6,-0.4,-0.7,/,/
N#Cc1ccccc1N/C=C/C(=O)c1ccc(Cl)cc1,/,-2.0,12.6*,2.9,8.5,/,3.4,2.9
CCN1C(=O)/C(=C\N2CCN(c3ccc(F)cc3)CC2)SC1=S,-3.2,-3.9,19.4*,0.8,-6.6,-15.8,2.0,6.4
CN(c1ccccc1)c1nc(N)c([N+](=O)[O-])c(Nc2ccccc2)n1,/,-2.2,1.2,7.8,-7.5,-2.8,/,/
COC(=O)CN1C(=S)N(c2ccc(OC)cc2)C(=O)/C1=C/c1cccs1,-1.0,0.0,0.8,-1.9,7.9,0.0,/,/
N#C/C(=C/c1ccco1)c1nc2ccccc2s1,-2.3,0.0,9.6*,-6.3,-3.2,9.6,-2.7,3.9
CCCc1cc(=O)[nH]c(SCC(=O)N(CCOC)c2c(N)n(Cc3ccccc3)c(=O)[nH]c2=O)n1,/,-0.1,-4.5,10.4,9.5,2.1,/,/
COc1ccccc1NC(=O)c1ccc(S(=O)(=O)NCc2ccco2)cc1,/,-1.1,0.1,-2.8,-12.1,-1.9,/,/
CCCC(=O)Nc1ccc(-c2csc(N/N=C\c3ccncc3)n2)cc1,/,-2.3,18.7*,10.7,3.7,-2.9,3.0,7.8
COc1ccccc1N(C)S(=O)(=O)c1ccc(C(=O)N(C)Cc2ccc(Cl)s2)cc1,/,-3.5,1.1,-1.1,-0.8,-6.8,/,/
